“And” between values parts separate entries of the source, which are not always exact repeats. Identical values can stand only once.
Assays:
[1] = Adverse events; format: in vivo, human; conditions: for Upper GI haemorrhage grade 3, number of patients / Anaemia grade 3, number of patients / Infection grade 3, number of patients / Dyspnoea grade 3, number of patients / Hypokalaemia grade 3, number of patients / Abdominal pain grade 3, number of patients / Anaemia grade 4, number of patients / Dizziness grade 3, number of patients / Fatigue grade 3, number of patients / Leukopenia grade 3, number of patients / Neutropenia grade 3, number of patients / Neutropenia grade 4, number of patients / Pain grade 3, number of patients / Rash grade 3, number of patients / Vomiting grade 3, number of patients / Abdominal distension grade 3, number of patients / Decreased appetite grade 3, number of patients / Febrile neutropenia grade 3, number of patients / Ileus grade 3, number of patients / Leukopenia grade 4, number of patients / Thrombocytopenia grade 3, number of patients: irrespective of relatedness
[2] = Phase I 3+3 dose escalation: MTD and dose-limiting toxicities; format: in vivo, human; conditions: for maximum tolerated dose (MTD): Asian patients
Outline: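 Open-label 3+3 escalation run separately for each schedule. Test compound given as a 2-h IV infusion every 3 weeks: A on day 1 (100, 200, 250, 300 mg, up to 400), B on days 1 and 8 (50, 100, 150, 200 mg, up to 250). MTD was the highest dose with DLT in ≤1 of 6 patients in course 1. Graded by CTCAE v3.0. Up to 18 patients treated at the MTD.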

CC[C@@H]1C(=O)N(C)c2cnc(Nc3ccc(C(=O)N[C@H]4CC[C@H](N5CCN(CC6CC6)CC5)CC4)cc3OC)nc2N1C(C)C [volasertib]
Upper GI haemorrhage grade 3, number of patients ([1]; schedule A, total (n=32)): 1 (3.1) n (%) | Anaemia grade 3, number of patients ([1]; schedule B, 50 mg (n=4)): 1 n | Infection grade 3, number of patients ([1]; schedule B, 50 mg (n=4)): 1 n | Dyspnoea grade 3, number of patients ([1]; schedule B, 100 mg (n=4)): 1 n | Hypokalaemia grade 3, number of patients ([1]; schedule B, 100 mg (n=4)): 1 n | Abdominal pain grade 3, number of patients ([1]; schedule B, 150 mg (n=16)): 2 n | Anaemia grade 3, number of patients ([1]; schedule B, 150 mg (n=16)): 1 n | Anaemia grade 4, number of patients ([1]; schedule B, 150 mg (n=16)): 2 n | Dizziness grade 3, number of patients ([1]; schedule B, 150 mg (n=16)): 1 n | Fatigue grade 3, number of patients ([1]; schedule B, 150 mg (n=16)): 1 n | Leukopenia grade 3, number of patients ([1]; schedule B, 150 mg (n=16)): 1 n | Neutropenia grade 3, number of patients ([1]; schedule B, 150 mg (n=16)): 2 n | Neutropenia grade 4, number of patients ([1]; schedule B, 150 mg (n=16)): 1 n | Pain grade 3, number of patients ([1]; schedule B, 150 mg (n=16)): 2 n | Rash grade 3, number of patients ([1]; schedule B, 150 mg (n=16)): 1 n | Upper GI haemorrhage grade 3, number of patients ([1]; schedule B, 150 mg (n=16)): 1 n | Vomiting grade 3, number of patients ([1]; schedule B, 150 mg (n=16)): 1 n | Abdominal distension grade 3, number of patients ([1]; schedule B, 200 mg (n=3)): 1 n | Anaemia grade 3, number of patients ([1]; schedule B, 200 mg (n=3)): 2 n | Decreased appetite grade 3, number of patients ([1]; schedule B, 200 mg (n=3)): 1 n | Fatigue grade 3, number of patients ([1]; schedule B, 200 mg (n=3)): 1 n | Febrile neutropenia grade 3, number of patients ([1]; schedule B, 200 mg (n=3)): 1 n | Hypokalaemia grade 3, number of patients ([1]; schedule B, 200 mg (n=3)): 1 n | Ileus grade 3, number of patients ([1]; schedule B, 200 mg (n=3)): 2 n | Infection grade 3, number of patients ([1]; schedule B, 200 mg (n=3)): 1 n | Leukopenia grade 4, number of patients ([1]; schedule B, 200 mg (n=3)): 1 n | Neutropenia grade 4, number of patients ([1]; schedule B, 200 mg (n=3)): 2 n | Thrombocytopenia grade 3, number of patients ([1]; schedule B, 200 mg (n=3)): 2 n | Upper GI haemorrhage grade 3, number of patients ([1]; schedule B, 200 mg (n=3)): 1 n | drug-related anaemia, incidence ([1]; schedule B, all doses): 18.5% | drug-related leukopenia, incidence ([1]; schedule B, all doses): 33.3% | drug-related neutropenia, incidence ([1]; schedule B, all doses): 33.3% | drug-related thrombocytopenia, incidence ([1]; schedule B, all doses): 14.8% | Abdominal distension grade 3, number of patients ([1]; schedule B, total (n=27)): 1 (3.7) n (%) | Abdominal pain grade 3, number of patients ([1]; schedule B, total (n=27)): 2 (7.4) n (%) | Anaemia grade 3, number of patients ([1]; schedule B, total (n=27)): 4 (14.8) n (%) | Anaemia grade 4, number of patients ([1]; schedule B, total (n=27)): 2 (7.4) n (%) | Decreased appetite grade 3, number of patients ([1]; schedule B, total (n=27)): 1 (3.7) n (%) | Dizziness grade 3, number of patients ([1]; schedule B, total (n=27)): 1 (3.7) n (%) | Dyspnoea grade 3, number of patients ([1]; schedule B, total (n=27)): 1 (3.7) n (%) | Fatigue grade 3, number of patients ([1]; schedule B, total (n=27)): 2 (7.4) n (%) | Febrile neutropenia grade 3, number of patients ([1]; schedule B, total (n=27)): 1 (3.7) n (%) | Hypokalaemia grade 3, number of patients ([1]; schedule B, total (n=27)): 2 (7.4) n (%) | Ileus grade 3, number of patients ([1]; schedule B, total (n=27)): 2 (7.4) n (%) | Infection grade 3, number of patients ([1]; schedule B, total (n=27)): 2 (7.4) n (%) | Leukopenia grade 3, number of patients ([1]; schedule B, total (n=27)): 1 (3.7) n (%) | Leukopenia grade 4, number of patients ([1]; schedule B, total (n=27)): 1 (3.7) n (%) | Neutropenia grade 3, number of patients ([1]; schedule B, total (n=27)): 2 (7.4) n (%) | Neutropenia grade 4, number of patients ([1]; schedule B, total (n=27)): 3 (11.1) n (%) | Pain grade 3, number of patients ([1]; schedule B, total (n=27)): 2 (7.4) n (%) | Rash grade 3, number of patients ([1]; schedule B, total (n=27)): 1 (3.7) n (%) | Thrombocytopenia grade 3, number of patients ([1]; schedule B, total (n=27)): 2 (7.4) n (%) | Upper GI haemorrhage grade 3, number of patients ([1]; schedule B, total (n=27)): 2 (7.4) n (%) | Vomiting grade 3, number of patients ([1]; schedule B, total (n=27)): 1 (3.7) n (%) | time of occurrence of DLTs ([2]; both schedules): 8–15 treatment days | patients with DLTs during course 1 ([2]; expansion cohort schedule A, 300 mg): Four patients | patients with DLTs ([2]; expansion cohort schedule B, 150 mg): None | patients with thrombocytopenia (grade 4) as DLT in first course ([2]; schedule A, 300 mg (MTD)): Two patients | patients with a DLT related to neutropenia ([2]; schedule A, 300 mg (MTD), 17 patients): Four patients | DLTs during course 1 ([2]; schedule A, 300 mg (n=6), dose escalation): No DLTs | duration of febrile neutropenia reported as DLT ([2]; schedule A, 300 mg, two patients): 3 days and 4 days | patients with DLTs in first treatment course ([2]; schedule A, 350 mg (n=3)): All three patients | maximum tolerated dose (MTD) ([2]; schedule A: 2-h i.v. infusion day 1 every 3 weeks): 300 mg | DLTs of thrombocytopenia (grade 4) ([2]; schedule B): no DLTs | patients with DLTs in first treatment course ([2]; schedule B, 200 mg (n=3)): two out of three patients | maximum tolerated dose (MTD) ([2]; schedule B: 2-h i.v. infusion days 1 and 8 every 3 weeks): 150 mg | DLTs after intra-individual dose escalation from MTD to a higher dose ([2]; up to 350 mg (schedule A, 3 patients) and 200 mg (schedule B, 1 patient)): No DLTs
